ChEMBL document CHEMBL3808334, “Synthesis and in vitro evaluation of novel triazine analogues as anticancer agents and their interaction studies with bovine serum albumin” (Eur J Med Chem, 2016)

Experiments:
Format in all cases: functional
[1] = Growth inhibition of human DU145 cells assessed as cell growth at 10^-4 M incubated for 48 hrs by sulforhodamine B assay; conditions: DU-145, 48 h, read-out: Activity
Procedure, shortened: (§1)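 Cells seeded at 5,000–40,000/well according to doubling time and preincubated 24 h at 37 °C, 5% CO2. Time-zero plates were TCA-fixed. DMSO concentrate was diluted in medium with 50 µg/ml gentamicin to give five concentrations (10-fold or ½ log steps), then exposed 48 h. Cells were TCA-fixed, stained with 0.4% SRB and read at 515 nm. Percent growth was taken against time-zero and control; GI50, TGI and LC50 derived.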

NCI-H23 [2] = assay: Growth inhibition of human NCI-H23 cells assessed as cell growth at 10^-7 M incubated for 48 hrs by sulforhodamine B assay; conditions: NCI-H23, 48 h, read-out: Activity
[3] = Growth inhibition of human HL-60(TB) cells assessed as cell growth at 10^-5 M incubated for 48 hrs by sulforhodamine B assay; conditions: HL-60, 48 h, read-out: Activity
Procedure, shortened: (§2)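 Cells plated at 5,000–40,000/well according to doubling time and preincubated 24 h at 37 °C, 5% CO₂, with time-zero plates TCA-fixed. Drugs were kept as DMSO concentrates at 400× the top concentration and diluted in medium with 50 µg/ml gentamicin. Five 10-fold or ½-log dilutions were run for 48 h, followed by SRB staining and A515. Percent growth = (Ti−Tz)/(C−Tz)×100, or (Ti−Tz)/Tz×100 when Ti<Tz.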

[4] = Growth inhibition of human Hs 578T cells assessed as cell growth at 10^-8 M incubated for 48 hrs by sulforhodamine B assay; conditions: read-out: Activity
[5] = Growth inhibition of human HCT116 cells incubated for 48 hrs by sulforhodamine B assay; conditions: HCT-116, 48 h; procedure, shortened: as §1
NCI-H23 [6] = assay: Growth inhibition of human NCI-H23 cells assessed as cell growth at 10^-5 M incubated for 48 hrs by sulforhodamine B assay; conditions: NCI-H23, 48 h, read-out: Activity
T47D = assay: Growth inhibition of human T47D cells assessed as cell growth at 10^-5 M incubated for 48 hrs by sulforhodamine B assay; conditions: read-out: Activity
[7] = Growth inhibition of human UACC62 cells assessed as cell growth at 10^-7 M incubated for 48 hrs by sulforhodamine B assay; conditions: UACC-62, 48 h, read-out: Activity
[8] = Growth inhibition of human LOXIMVI cells assessed as cell growth at 10^-6 M incubated for 48 hrs by sulforhodamine B assay; conditions: LOX IMVI, read-out: Activity
NCI-H322M = assay: Growth inhibition of human NCI-H322M cells assessed as cell growth at 10^-4 M incubated for 48 hrs by sulforhodamine B assay; conditions: read-out: Activity
[9] = Growth inhibition of human SKOV3 cells assessed as cell growth at 10^-5 M incubated for 48 hrs by sulforhodamine B assay; conditions: SK-OV-3, 48 h, read-out: Activity
[10] = Growth inhibition of human DU145 cells assessed as cell growth at 10^-5 M incubated for 48 hrs by sulforhodamine B assay; conditions: DU-145, 48 h, read-out: Activity; procedure, shortened: as §1
SK-MEL-2 [11] = assay: Growth inhibition of human SK-MEL-2 cells assessed as cell growth at 10^-6 M incubated for 48 hrs by sulforhodamine B assay; conditions: SK-MEL-2, 48 h, read-out: Activity
MDA-MB-435 = assay: Growth inhibition of human MDA-MB-435 cells assessed as cell growth at 10^-4 M incubated for 48 hrs by sulforhodamine B assay; conditions: MDA-MB-435, 48 h, read-out: Activity
[12] = Growth inhibition of human HL-60(TB) cells assessed as cell growth at 10^-7 M incubated for 48 hrs by sulforhodamine B assay; conditions: HL-60, 48 h, read-out: Activity; procedure, shortened: as §2
[13] = Growth inhibition of human HCC2998 cells assessed as cell growth at 10^-6 M incubated for 48 hrs by sulforhodamine B assay; conditions: HCC 2998, 48 h, read-out: Activity; procedure, shortened: as §1
[14] = Growth inhibition of human SF295 cells assessed as cell growth at 10^-6 M incubated for 48 hrs by sulforhodamine B assay; conditions: SF-295, 48 h, read-out: Activity
[15] = Growth inhibition of human DU145 cells assessed as cell growth at 10^-6 M incubated for 48 hrs by sulforhodamine B assay; conditions: DU-145, 48 h, read-out: Activity; procedure, shortened: as §1
[16] = Growth inhibition of human SF295 cells incubated for 48 hrs by sulforhodamine B assay; conditions: SF-295, 48 h
Procedure, shortened: (§3)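 Cells were plated at 5,000–40,000 per well according to doubling time and preincubated 24 h at 37 °C in 5% CO2; time-zero plates were then TCA-fixed. Five concentrations (10-fold or ½-log dilutions, DMSO stock) were incubated 48 h. Cells were TCA-fixed, stained with 0.4% SRB and read at 515 nm. GI50 was taken where [(Ti−Tz)/(C−Tz)]×100 = 50.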

SK-MEL-2 [17] = assay: Growth inhibition of human SK-MEL-2 cells assessed as cell growth at 10^-5 M incubated for 48 hrs by sulforhodamine B assay; conditions: SK-MEL-2, 48 h, read-out: Activity
[18] = Growth inhibition of human UO31 cells assessed as cell growth at 10^-8 M incubated for 48 hrs by sulforhodamine B assay; conditions: UO-31, 48 h, read-out: Activity
786-0 [19] = assay: Growth inhibition of human 786-0 cells assessed as cell growth at 10^-8 M incubated for 48 hrs by sulforhodamine B assay; conditions: 786-0, 48 h, read-out: Activity
Procedure, shortened: (§4)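 Five-dose assay: five concentrations from 10-fold or ½-log serial dilutions. Cells are plated at 5,000–40,000 per well according to doubling time, grown 24 h, then exposed 48 h at 37 °C, 5% CO₂. Fixed with cold 50% TCA (final addition) for 60 min at 4 °C and stained with 0.4% SRB in 1% acetic acid. Bound dye is solubilized in 10 mM Tris base and read at 515 nm. GI₅₀ is where [(Ti−Tz)/(C−Tz)]×100 = 50, with a time-zero plate as Tz.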

SR = assay: Growth inhibition of human SR cells assessed as cell growth at 10^-4 M incubated for 48 hrs by sulforhodamine B assay; conditions: read-out: Activity
[20] = Growth inhibition of human OVCAR8 cells incubated for 48 hrs by sulforhodamine B assay; conditions: OVCAR-8, 48 h; procedure, shortened: as §3
U-251 = assay: Growth inhibition of human U251 cells assessed as cell growth at 10^-4 M incubated for 48 hrs by sulforhodamine B assay; conditions: U-251, 48 h, read-out: Activity
786-0 [21] = assay: Growth inhibition of human 786-0 cells assessed as cell growth at 10^-6 M incubated for 48 hrs by sulforhodamine B assay; conditions: 786-0, 48 h, read-out: Activity; procedure, shortened: as §4
[22] = read-out: LC50 (the source's name)
[23] = read-out: pLC50 (the source's name) (converted)

For `c1ccc(-c2nc(Nc3ccc(-c4nc5ccccc5[nH]4)cc3)nc(N3CCOCC3)n2)cc1`, the growth at 100 µM [1] was -100%, the growth at 0.1 µM (NCI-H23 [2]) was 95% and the growth at 10 µM [3] was -44%. For the same compound, the growth at 0.01 µM [4] was 94%, the GI50 ([5]; read-out: GI50) was 0.394 µM and the CC50 [5, 22] was 7.18 µM. The TGI ([5]; read-out: TGI) was 1.62 µM, the GI50 ([5]; read-out: pGI50 (converted)) was 0.398 µM and the CC50 [5, 23] was 7.24 µM. For the same compound, the TGI ([5]; read-out: pTGI (converted)) was 1.62 µM, the growth at 10 µM (NCI-H23 [6]) was -44% and the growth at 10 µM (T47D) was -56%. For the same compound, the growth at 0.1 µM [7] was 97%, the growth at 1 µM [8] was 29% and the growth at 100 µM (NCI-H322M) was -62%. For the same compound, the growth at 10 µM [9] was -62%, the growth at 10 µM [10] was -96% and the growth at 1 µM (SK-MEL-2 [11]) was 106%. For the same compound, the growth at 100 µM (MDA-MB-435) was -86%, the growth at 0.1 µM [12] was 26% and the growth at 1 µM [13] was 93%. It also gave a growth at 1 µM [14] of 64%, a growth at 1 µM [15] of 63% and a GI50 ([16]; read-out: GI50) of 1.25 µM. The CC50 [16, 22] was 6.47 µM, the TGI ([16]; read-out: TGI) was 2.84 µM and the GI50 ([16]; read-out: pGI50 (converted)) was 1.26 µM. The CC50 [16, 23] was 6.46 µM, the TGI ([16]; read-out: pTGI (converted)) was 2.82 µM and the growth at 10 µM (SK-MEL-2 [17]) was -85%. For the same compound, the growth at 0.01 µM [18] was 82%, the growth at 0.01 µM (786-0 [19]) was 99% and the growth at 100 µM (SR) was -28%. The GI50 ([20]; read-out: GI50) was 1.72 µM, the CC50 [20, 22] was 6.79 µM and the TGI ([20]; read-out: TGI) was 3.41 µM. For the same compound, the GI50 ([20]; read-out: pGI50 (converted)) was 1.7 µM, the CC50 [20, 23] was 6.76 µM and the TGI ([20]; read-out: pTGI (converted)) was 3.39 µM. For the same compound, the growth at 100 µM (U-251) was -69% and the growth at 1 µM (786-0 [21]) was 9%.

In the case of `Fc1ccc(-c2nc(Nc3ccc(-c4nc5ccccc5[nH]4)cc3)nc(N3CCOCC3)n2)cc1`, the growth at 100 µM [1] is reported as 8%, the growth at 0.1 µM (NCI-H23 [2]) is reported as 91% and the growth at 10 µM [3] is reported as -27%. For the same compound, the growth at 0.01 µM [4] was 95%, the GI50 ([5]; read-out: GI50) was 1.9 µM and the CC50 [5, 22] was 6.56 µM. It also gave a TGI ([5]; read-out: TGI) of 3.53 µM, a GI50 ([5]; read-out: pGI50 (converted)) of 1.91 µM and a CC50 [5, 23] of 6.61 µM. It also gave a TGI ([5]; read-out: pTGI (converted)) of 3.55 µM, a growth at 10 µM (T47D) of -50% and a growth at 0.1 µM [7] of 91%. For the same compound, the growth at 1 µM [8] was 91%, the growth at 100 µM (NCI-H322M) was 9% and the growth at 10 µM [9] was -35%. For the same compound, the growth at 10 µM [10] was 25%, the growth at 1 µM (SK-MEL-2 [11]) was 99% and the growth at 100 µM (MDA-MB-435) was -42%. The growth at 0.1 µM [12] was 79%, the growth at 1 µM [13] was 94% and the growth at 1 µM [14] was 72%. For the same compound, the growth at 1 µM [15] was 98%, the GI50 ([16]; read-out: GI50) was 1.59 µM and the CC50 [16, 22] was over 100 µM. The TGI ([16]; read-out: TGI) was 4.7 µM, the GI50 ([16]; read-out: pGI50 (converted)) was 1.58 µM and the CC50 [16, 23] was over 100 µM. It also gave a TGI ([16]; read-out: pTGI (converted)) of 4.68 µM, a growth at 10 µM (SK-MEL-2 [17]) of -35% and a growth at 0.01 µM [18] of 88%. It also gave a growth at 0.01 µM (786-0 [19]) of 100%, a growth at 100 µM (SR) of 1% and a GI50 ([20]; read-out: GI50) of 3.26 µM. For the same compound, the CC50 [20, 22] was over 100 µM, the TGI ([20]; read-out: TGI) was 10.8 µM and the GI50 ([20]; read-out: pGI50 (converted)) was 3.24 µM. For the same compound, the CC50 [20, 23] was over 100 µM, the TGI ([20]; read-out: pTGI (converted)) was 10.7 µM and the growth at 100 µM (U-251) was -33%. It also gave a growth at 1 µM (786-0 [21]) of 73%.
